Assay outcomes as filed in PubChem BioAssay.
HSF1 inhib = HSF1 inhibition | NIH3T3-HGL HSE-luciferase, MG132-induced, luminescence 8 h; stronger effect = lower value | activity change, negative = inhibition, % at 7.5 µM (by protocol) | 0.77% of 300,000 active | AID 2098;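 active means more than half of replicate wells show activity change below -50%, luminescence cut by over half; inconclusive means some wells, but at most half, below -50%; inactive means no replicate well below -50%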;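 further: luciferase reports HSF-1 transcriptional activity via heat shock element; 0% = median of DMSO wells and -100% = zero luminescence signal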
Jurkat NFkB inh = inhibitors of the PMA/ionomycin-induced NF-kB reporter in Jurkat cells; inhibition, % at 4 µM; 0.53% of 330,000 active; AID 435003; PMA/ionomycin-induced NF-kB luciferase reporter, luminescence; in the data active means inhibition above about 50%
HSF1 activator = increases HSF-1 driven luciferase reporter signal; NIH3T3-HGL HSF-1 luciferase reporter, MG132, 8 h; 100% = twice DMSO control signal; AID 504408; activation, % at 9 µM; 1.7% of 300,000 active;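 active means mean replicate activation of at least 50% with a set share of replicates each reaching 50%; inconclusive means only one of those two conditions met; inactive means mean below 50% and too few replicates reaching it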;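 further: 0% = median of the neutral control wells and 100% = twice that signal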
GPR7 antagonist = blocks human GPR7 receptor signaling; P48145; GPR7-expressing cells, fluorescence antagonist assay; inhibition, % at 4.4 µM; 1.1% of 290,000 active; in the data active means inhibition above about 16%, passing the limit was not always enough;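 further: cells stimulated with the agonist NPW; 0% = agonist with vehicle and 100% = vehicle without agonist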
Target sequence (P48145 whole entry, looked up): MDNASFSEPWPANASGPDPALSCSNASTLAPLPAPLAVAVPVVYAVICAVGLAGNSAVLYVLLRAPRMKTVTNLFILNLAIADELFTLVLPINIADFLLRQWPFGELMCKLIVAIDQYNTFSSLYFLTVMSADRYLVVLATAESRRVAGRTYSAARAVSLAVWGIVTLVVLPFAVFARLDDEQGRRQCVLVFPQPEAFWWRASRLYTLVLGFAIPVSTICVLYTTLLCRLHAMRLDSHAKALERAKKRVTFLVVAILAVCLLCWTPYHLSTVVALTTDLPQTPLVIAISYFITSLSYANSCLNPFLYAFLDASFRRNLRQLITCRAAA
T cruzi repl = blocks replication of Trypanosoma cruzi. T. cruzi beta-gal in NIH3T3, luminescence, 90 h. inhibition, % (concentration not given with the values). 1.4% of 300,000 active;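 active means mean inhibition across valid replicates above about 55%, limit read from the data; inconclusive means mean below that limit but half or more replicates reach it; inactive means mean below it, under half of replicates reach it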;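 further: signal also drops with host cell toxicity which is not excluded here; 0% = plate median of DMSO wells and 100% = zero luminescence signal; higher percent means less beta-gal luminescence so fewer parasites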
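Assay system: NIH/3T3 host cells with β-galactosidase reporter T. cruzi; input: 5,000 host fibroblasts per well; compound: single 50 nL compound addition per well in DMSO; timing: ≥90 h infection period, 3 h prior cell attachment; measured by: GalScreen β-gal luminescence, detergent lysis, 60 min; evaluation: percent inhibition of parasite-derived β-gal signal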
697 NFkB inh = inhibitors of the PMA/ionomycin-induced NF-kB reporter in 697 B cells; inhibition, % at 4 µM; 697 B-cell NF-kB luciferase reporter, 16 h; 0.33% of 330,000 active; in the data active means inhibition above about 35%
Starred values were filed as active, the others as inactive; ? = inconclusive; . = no result given; ! = not confirmed by another sample. An excerpt weighted towards active compounds, which were near 4.8% of everything screened.

SMILES	HSF1 inhib	Jurkat NFkB inh	HSF1 activator	GPR7 antagonist	T cruzi repl	697 NFkB inh
Cc1cc(C(=O)N2CCN(c3ccccc3Cl)CC2)c(C)o1	.	-28	.	.	.	-4
O=C(N/N=C/c1ccncc1)c1cccs1	0	7	29	4	-20	-2
O=C(CCN1C(=O)/C(=C\c2cccc(Br)c2)SC1=S)NCCCN1CCOCC1	-4	-4	1	0	18	2
O=C(Nc1ccc(S(=O)(=O)NC2=NCCCCC2)cc1)c1ccc([N+](=O)[O-])s1	17	50	9	.	65*	11
O=C(O)CSCC(=O)Nc1ccc(Cl)cc1C(F)(F)F	-1	11	1	-14	-20	19
COc1ccc(CC(C#N)(CO)c2nc3ccccc3[nH]2)cc1 (stereo not given)	6	2	3	-1	-9	-3
COc1ccc(NC(=S)NC(NC(=O)c2cccc(Cl)c2)C(Cl)(Cl)Cl)c([N+](=O)[O-])c1 (stereo not given)	.	-12	.	-4	73*	2
O=S(=O)(O)c1cccc2c(N=Nc3ccc(O)c4ncccc34)cccc12	-2	.	-3	-6	-5	.
Cc1cccc(NC(=O)C(=O)NCCCN2CCOCC2)c1	4	-20	18	-3	-5	-24
C=CCNC(=O)c1c(Br)cnn1-c1ccc(C)cc1	8	-60	45	18*	-16	-69
COc1ccc(C2CC(c3ccccc3)=NN2c2ccc(S(N)(=O)=O)cc2)cc1OC (stereo not given)	11	13	20	13	28	20
CCC(=O)c1ccc(OCC(=O)Nc2cc(S(=O)(=O)N3CCCCC3)ccc2N2CCN(CC)CC2)cc1	12	0	18	.	45	-20
COc1ccc(CC(=O)Nc2c(C(=O)N3CCN(c4ccccc4OC)CC3)oc3ccccc23)cc1OC	0	18	-4	-10	-7	2
COc1cccc(CNc2nc(-c3cccnc3)nc3ccccc23)c1	22	4	69*	-9	42	6
CCc1nc(SCC(=O)NCCc2ccc(OC)c(OC)c2)c2c(=O)n(C)c(=O)n(C)c2n1	-78*	-2	-83	.	7	5
Cc1c(-c2cccc(NC(=O)c3cccs3)c2)nc2ncccn12	5	-9	13	-4	11	-14
Cc1ccc(S(=O)(=O)N2CCCCC2)cc1NC(=O)CSc1ncccn1	.	-1	.	.	.	3
O=C(Nc1cc(F)ccc1F)c1ccc(-n2cncn2)c([N+](=O)[O-])c1	4	-15	-9	.	-9	-16
CCN(CCCNC(=O)COc1cc(=O)n(C)c2ccccc12)c1cccc(C)c1	131	1	162*	-11	26	-9
O=C(N/N=C/c1cccnc1)c1cccc(NC(=O)c2cccc(Br)c2)c1	19	-9	35	8	11	12
O=C(NCCC1=CCCCC1)c1ccc([N+](=O)[O-])cc1	23	-82	53*	0	2	-137
Cc1ccc(NC(=S)N=Nc2c(O)[nH]c3ccccc23)cc1	18	-28	18	0	68*	-11
O=C(NC1CCCCCC1)c1ccc[nH]c1=S	0	7	10	-2	58*	-16
Cc1ccc(-c2nnc(N3CCCCCC3)c3ccccc23)cc1	3	-11	17	-2	64*	-18
CC(=O)N/C(=C/c1ccc2c(c1)OCO2)C(=O)O	-8	-10	6	-10	-18	17
SMILES	HSF1 inhib	Jurkat NFkB inh	HSF1 activator	GPR7 antagonist	T cruzi repl	697 NFkB inh
Cc1ccc(NC(=O)CCNC(=O)c2ccco2)cc1	-1	10	6	5	-9	26
CC(=O)c1cc2c(cc1NS(=O)(=O)c1ccc(F)cc1)OCO2	2	-8	0	-4	-6	-2
Cc1ccc(S(=O)(=O)N2CCOCC2)cc1C(=O)NCc1ccccc1CN1CCCC1	.	-3	.	.	.	-3
O=C(O)c1ccc(-c2ccc(/C=C3\NC(=O)N(Cc4ccc(Cl)cc4)C3=O)o2)cc1Cl	5	3	-1	-3	12	0
CC(C)OCCOc1ccc2oc(-c3ccco3)cc(=O)c2c1	-10	-10	-24	-2	-2	-17
OCCN1CCN(CC(O)C(F)(F)F)CC1 (stereo not given)	-3	6	-7	-18	-1	16
CCCC(=O)NCC(c1cccs1)S(=O)(=O)c1ccc(C)cc1 (stereo not given)	-1	3	1	-7	0	-1
CC(=O)c1ccc(S(=O)(=O)Nc2ccc(C(=O)NCCCn3ccnc3)cc2)cc1	.	4	.	.	.	16
C=C(C)C1CC=C(C)/C(=N/NC(=O)c2cccs2)C1 (stereo not given)	37	-64	80*	-8	14	-77
O=C(CN1CCc2ccccc21)NN1CC(=O)N(c2ccc(Cl)cc2)CC1=O	-4	10	10	1	-3	18
Cn1c(-c2ccccc2)cc(=O)c2ccccc21	-3	0	-9	-2	12	0
CS(=O)(=O)Nc1cccc(C2=NN(S(=O)(=O)c3ccc(F)cc3)C(c3cccs3)C2)c1 (stereo not given)	11	1	35	19*	9	11
COc1ccc(S(=O)(=O)Nc2ccccc2C(=O)N2CCCCC2)cc1C	-4	0	5	3	9	-11
CC(Sc1nccn1C)C(=O)Nc1ccccc1 (stereo not given)	-1	-8	0	-13	-15	0
CCn1cc(C(=O)NCc2ccc3c(c2)OCO3)c(=O)c2cc(F)c(N3CCN(C)CC3)cc21	1	-17	-7	7	60*	6
COc1ccc(Cl)cc1N(C(=O)c1ccco1)C(C(=O)NC1CCCC1)c1ccncc1 (stereo not given)	14	1	17	17	-10	13
ON=C1c2cc(OCCN3CCCCC3)ccc2-c2ccc(OCCN3CCCCC3)cc21	-11	-5	-20	-11	61*	-3
N#Cc1ccsc1NC(=O)c1ccc(Cl)c([N+](=O)[O-])c1	10	-33	12	20*	4	-81
CC(C)(C)NCC1(CO)SC(N)=NC1=O (stereo not given)	-8	-6	-5	-14	57*	15
O=C(O)c1nc(NCCc2ccccc2)ncc1Cl	-4	-3	-14	-13	-13	9
COc1cccc(CN2CC(C(=O)NCc3ccc(C)o3)CCC2=O)c1 (stereo not given)	59	0	108*	8	-6	-1
CC(C)CN1C(=O)/C(=C(/C#N)C(=O)NC2CCCCC2)c2ccccc21	0	12	10	0	51	-5
